# pEC50, pKi: −log10 of the molar value.
# Key:
# [1] = biological target: T1, Cannabinoid receptor 2 (Homo sapiens, UniProt P34972); assay: Activity at human CB2 receptor expressed in CHO cells assessed as cAMP accumulation incubated for 30 mins by time-resolved FRET assay; assay type: functional, cell-based
# In short: (§1)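 CHO cells expressing human CB1 or CB2 were seeded 1 day before in DMEM/HT supplement/10% FCS. Medium was replaced with Krebs Ringer bicarbonate buffer containing 1 mM IBMX, 30 min at 30 °C, then compound added for 30 min at 30 °C. cAMP was read by time-resolved FRET (cAMP-Nano-TRF kit) against a standard curve from 10 μM to 0.13 nM. Ten concentrations in triplicate, single experiment.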
# [2] = biological target: Cannabinoid receptor 1 (Homo sapiens, UniProt P21554); assay: Activity at human CB1 receptor expressed in CHO cells assessed as cAMP accumulation incubated for 30 mins by time-resolved FRET assay; assay type: functional, cell-based; in short: as §1
# Cannabinoid receptor 1, sequence (P21554 whole entry, looked up): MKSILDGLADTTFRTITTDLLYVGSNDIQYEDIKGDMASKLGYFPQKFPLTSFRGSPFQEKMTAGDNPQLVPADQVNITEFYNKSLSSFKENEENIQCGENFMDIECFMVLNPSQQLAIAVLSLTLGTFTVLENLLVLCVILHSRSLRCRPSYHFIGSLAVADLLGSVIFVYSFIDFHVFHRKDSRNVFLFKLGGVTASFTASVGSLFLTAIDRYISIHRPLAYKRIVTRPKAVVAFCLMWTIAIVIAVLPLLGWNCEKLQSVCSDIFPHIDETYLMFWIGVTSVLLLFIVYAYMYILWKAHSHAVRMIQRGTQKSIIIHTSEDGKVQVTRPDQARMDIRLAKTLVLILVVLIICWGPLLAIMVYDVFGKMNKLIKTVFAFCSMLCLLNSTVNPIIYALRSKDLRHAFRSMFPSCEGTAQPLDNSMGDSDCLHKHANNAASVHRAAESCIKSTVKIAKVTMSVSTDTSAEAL
# [3] = biological target: T1, Cannabinoid receptor 2; assay: Displacement of [3H]CP-55,940 from human CB2 receptor expressed in CHO cell membranes
# In short: (§2)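 Membranes from CHO cells expressing human or murine CB2 were incubated with [3H]CP-55,940 in 50 mM Tris, 5 mM MgCl2, 2.5 mM EGTA, 0.1% fatty-acid-free BSA, pH 7.4, 1 h at 30 °C with shaking. Reaction stopped by filtration through PEI-coated GF/B. Ki from nonlinear regression using saturation-derived Kd. Ten concentrations in triplicate.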
# [4] = biological target: Cannabinoid receptor 2 (Mus musculus, UniProt P47936); assay: Displacement of [3H]CP-55,940 from mouse CB2 receptor expressed in CHO cell membranes; in short: as §2
# Cannabinoid receptor 2 (Mus musculus, UniProt P47936), sequence (P47936 whole entry): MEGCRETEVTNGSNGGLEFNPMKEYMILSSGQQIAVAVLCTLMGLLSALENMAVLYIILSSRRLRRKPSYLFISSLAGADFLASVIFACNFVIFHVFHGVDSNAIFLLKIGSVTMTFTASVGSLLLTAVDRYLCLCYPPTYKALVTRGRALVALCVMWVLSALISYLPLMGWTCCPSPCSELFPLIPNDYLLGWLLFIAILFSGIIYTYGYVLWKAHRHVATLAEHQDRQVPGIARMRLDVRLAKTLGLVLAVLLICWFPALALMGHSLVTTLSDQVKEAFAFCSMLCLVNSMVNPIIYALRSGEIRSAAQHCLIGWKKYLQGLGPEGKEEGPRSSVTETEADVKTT
# [5] = Lipophilicity, log D of the compound in n-octanol/phosphate buffer pH 7.4 by shake flask method; assay type: physicochemical
# [6] = tested on: CHO; assay: Selectivity index, ratio of EC50 for human CB1 receptor expressed in CHO cells to EC50 for human CB2 receptor expressed in CHO cells; assay type: cell-based
# [7] = Substrate activity at P-gp (unknown origin); assay type: ADME; conditions: human
# [8] = Drug level in brain of ip dosed rat after 1 hr; assay type: ADME, organism-based; conditions: read-out: Drug uptake
# [9] = Ratio of drug level in brain to plasma in ip dosed rat; assay type: ADME, organism-based; conditions: read-out: BPR
# [10] = biological target: T1, Cannabinoid receptor 2; assay: Binding affinity to human CB2 receptor
# In short: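 Competition binding with [³H]CP-55,940 on membranes from CHO cells expressing human CB2. Buffer: 50 mM Tris, 5 mM MgCl₂, 2.5 mM EGTA, 0.1% fatty-acid-free BSA, pH 7.4. Incubated 1 h at 30 °C with shaking, then rapid filtration through 0.5% polyethylenimine-coated filters. Ki from nonlinear regression, using Kd from saturation experiments. Single experiment, triplicates, 10 concentrations.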
# T1 sequence (P34972 whole entry): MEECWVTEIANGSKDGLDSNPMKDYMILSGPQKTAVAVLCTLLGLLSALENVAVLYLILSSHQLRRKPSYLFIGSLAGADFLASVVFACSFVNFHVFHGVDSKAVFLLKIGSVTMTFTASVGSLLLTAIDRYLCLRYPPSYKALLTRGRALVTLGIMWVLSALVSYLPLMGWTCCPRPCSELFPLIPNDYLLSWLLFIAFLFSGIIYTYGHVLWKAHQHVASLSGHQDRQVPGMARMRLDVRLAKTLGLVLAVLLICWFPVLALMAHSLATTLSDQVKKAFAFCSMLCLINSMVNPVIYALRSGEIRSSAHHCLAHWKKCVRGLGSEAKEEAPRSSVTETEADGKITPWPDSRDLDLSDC
smiles,measurement,setting,value
CCC(CC)(NC(=O)c1ccc(N2CC(F)(F)C2)c(OCC2CC2)n1)C(=O)NC,pEC50,[1],8.37
same,pEC50,[2],< 5.00
same,pKi,[3],6.75
same,pKi,[4],6.61
same,logD,[5],3.76
CC(C)(NC(=O)c1ccc(N2CC(F)(F)C2)c(OCC2CC2)n1)c1nnc(-c2ccccc2)o1,pEC50,[1],< 5.00
same,pEC50,[2],< 5.00
same,pKi,[3],5.40
same,pKi,[4],< 5.00
CC(C)(Cc1nnc(-c2ccc(F)cc2)o1)NC(=O)c1ccc(C2CCCC2)c(OCC2CC2)n1,pEC50,[2],< 5.00
same,pKi,[3],6.38
same,pKi,[4],6.39
COC1CN(c2ccc(C(=O)NC(C)(C)Cc3nnc(C4CCC4)o3)nc2OCC2CC2)C1,pEC50,[1],5.40
same,pEC50,[2],< 5.00
same,logD,[5],3.37
CCC(CC)(NC(=O)c1ccc(N2CC(OC)C2)c(OCC2CC2)n1)C(=O)NC,pEC50,[2],< 5.00
same,pKi,[3],6.77
same,pKi,[4],7.22
same,logD,[5],3.18
COC1CN(c2ccc(C(=O)NCC3(O)CCCCC3)nc2OCC2CC2)C1,pEC50,[2],< 5.00
same,pKi,[3],5.54
same,pKi,[4],5.65
CCOC(=O)C(CC)(CC)NC(=O)c1ccc(C2CCCC2)c(OCC2CC2)n1,pEC50,[1],8.54
same,pEC50,[2],< 5.00
same,pKi,[3],7.79
same,pKi,[4],7.41
CCOC(=O)C(CC)(CC)NC(=O)c1ccc(N2CC(OC)C2)c(OCC2CC2)n1,pEC50,[1],8.36
same,pEC50,[2],< 5.00
same,pKi,[3],8.60
same,pKi,[4],8.74
same,Ratio EC50,[6],> 1000
same,Ratio EC50,[6]; tested as the 11C-labelled form,150
CCC(CC)(NC(=O)c1ccc(N2CC(OC)C2)c(OCC2CC2)n1)C(=O)N1CC(F)C1,pEC50,[1],8.36
same,pEC50,[2],< 5.00
same,pKi,[3],7.74
same,pKi,[4],8.16
same,Ratio EC50,[6],> 1000
same,logD,[5],3.25
same,Activity,[7],Active
COc1ccc2c(c1)c(CCN1CCOCC1)c(C)n2C(=O)c1cccc(Cl)c1Cl,concentration at 1 h,[8],> 100 nM
same,Kp,[9],5
same,pKi,[10],8.41

# Reference: ChEMBL document CHEMBL3580634, “Discovery of a high affinity and selective pyridine analog as a potential positron emission tomography imaging agent for cannabinoid type 2 receptor” (J Med Chem, 2015)
